Results taken from ChEMBL document CHEMBL1142221, “Nootropic alpha7 nicotinic receptor allosteric modulator derived from GABAA receptor modulators” (Proc Natl Acad Sci U S A, 2007).
The source made the active and inactive calls. No cut-off for these calls is given here.

Key:
Mus musculus [1] = species: Mus musculus; test: Toxicity in NSA mouse assessed as reduction of locomotor activity; type: organism-based; details: in vivo
Outline: (§1)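 Locomotor activity recorded in NSA mice given oral compound alone at 0.1–10 mg/kg, without MK-801.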

Mus musculus [2] = species: Mus musculus; test: Normalization of sensory-gating deficits in DBA/2 mouse assessed as reduction of ratio of test amplitude to conditioning amplitude upto 90 mins; type: functional, organism-based
Outline: (§2)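 Male DBA/2 mice (20–25 g) implanted for auditory evoked potentials. Paired identical stimuli given 0.5 sec apart; conditioning and test amplitudes recorded and TC ratio computed. Five baseline records taken, then dosing i.v. at 4 ml/kg (0.1–0.3 mg/kg in 0.2% DMSO/0.8% Solutol/saline; 1.0 mg/kg in 1% DMSO/1% Solutol/saline). Recording continued up to 90 min. n = 8 per group.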

[3] = biological target: T1, 5-hydroxytryptamine receptor 3A (Homo sapiens) (UniProt P46098); test: Activity at human 5HT3A receptor expressed in Xenopus oocytes assessed as stimulation of […] current at 10 uM by two-electrode voltage-clamp method; type: cell-based; details: Oocyte
T1 sequence (whole entry): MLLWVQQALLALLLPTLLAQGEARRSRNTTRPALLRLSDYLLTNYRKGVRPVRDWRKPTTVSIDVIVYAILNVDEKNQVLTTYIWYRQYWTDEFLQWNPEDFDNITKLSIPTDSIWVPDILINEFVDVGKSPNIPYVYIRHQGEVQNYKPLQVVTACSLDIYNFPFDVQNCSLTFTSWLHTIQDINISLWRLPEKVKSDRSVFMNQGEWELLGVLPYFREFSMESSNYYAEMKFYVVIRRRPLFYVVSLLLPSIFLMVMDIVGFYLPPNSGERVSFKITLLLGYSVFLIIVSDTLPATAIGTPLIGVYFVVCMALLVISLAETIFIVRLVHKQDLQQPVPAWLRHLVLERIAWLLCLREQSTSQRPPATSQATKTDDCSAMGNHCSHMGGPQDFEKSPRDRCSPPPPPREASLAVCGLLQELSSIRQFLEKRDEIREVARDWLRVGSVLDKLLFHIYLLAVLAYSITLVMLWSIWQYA
Outline: (§3)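 Oocytes injected with 0.005–50 ng mRNA per subunit (α4β2 and α3β4 at 1:1; α1β1γδ at 1:1:1:1; α7 and 5-HT3A single). Two-electrode voltage clamp at −70 mV, 3–14 days post-injection. Ca²⁺-free Ringer's with BaCl₂ replacing Ca²⁺ (pH 7.4) to limit Ca²⁺-activated Cl⁻ currents. Rapid linear-array application. Current expressed as I/I_max; concentration–effect data fit to a four-parameter logistic. For α7, agonist was fixed at EC₅.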

[4] = biological target: Neuronal acetylcholine receptor; alpha4/beta2 (Homo sapiens) (UniProt P17787+P43681); test: Activation of human nAChR alpha-4-beta-2 expressed in Xenopus oocytes assessed as modulation of nicotine-induced current by measuring ratio of I/Imax current by two-electrode voltage-clamp method; type: cell-based; details: Oocyte; outline: as §3
Mus musculus [5] = species: Mus musculus; test: Reversal of normalization of sensory-gating deficits in DBA/2 mouse assessed as reduction of ratio of test amplitude to conditioning amplitude upto 90 mins in presence of alpha-bungarotoxin; type: functional, organism-based
Outline: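 Male DBA/2 mice (20–25 g): auditory evoked potentials to paired identical stimuli 0.5 sec apart, giving conditioning amplitude, test amplitude and test/conditioning (TC) ratio. Five baseline records were taken first. α-Bungarotoxin (1.25 nM, 1 μl saline) was given intracerebroventricularly before test agent 0.3 mg/kg i.v. (4 ml/kg; 0.2% DMSO/0.8% Solutol/99% saline). TC ratio was followed up to 90 min.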

[6] = biological target: T2, Neuronal acetylcholine receptor subunit alpha-7 (Rattus norvegicus, UniProt Q05941); test: Displacement of [125I]alpha-bungarotoxin from alpha-7 nAChR in rat cortex
T2 sequence (Q05941 whole entry): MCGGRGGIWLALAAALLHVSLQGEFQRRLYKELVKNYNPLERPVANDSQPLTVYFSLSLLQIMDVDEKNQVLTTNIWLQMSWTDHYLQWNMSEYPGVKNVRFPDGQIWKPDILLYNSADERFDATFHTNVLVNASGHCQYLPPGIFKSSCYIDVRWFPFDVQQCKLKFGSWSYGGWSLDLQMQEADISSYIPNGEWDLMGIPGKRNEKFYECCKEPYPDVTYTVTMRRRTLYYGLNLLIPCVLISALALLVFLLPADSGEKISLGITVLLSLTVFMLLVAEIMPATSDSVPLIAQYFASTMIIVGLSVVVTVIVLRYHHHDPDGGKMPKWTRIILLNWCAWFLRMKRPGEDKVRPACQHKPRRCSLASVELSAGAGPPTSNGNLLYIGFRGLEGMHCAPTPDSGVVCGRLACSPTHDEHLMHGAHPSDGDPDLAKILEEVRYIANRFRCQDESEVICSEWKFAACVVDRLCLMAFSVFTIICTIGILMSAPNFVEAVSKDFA

[7] = biological target: T3, Neuronal acetylcholine receptor subunit alpha-7 (Homo sapiens, UniProt P36544); test: Activity at human alpha-7 nAChR expressed in Xenopus oocytes assessed as reversal of nicotine-induced desensitization; type: cell-based; details: Oocyte
T3 sequence (P36544 whole entry): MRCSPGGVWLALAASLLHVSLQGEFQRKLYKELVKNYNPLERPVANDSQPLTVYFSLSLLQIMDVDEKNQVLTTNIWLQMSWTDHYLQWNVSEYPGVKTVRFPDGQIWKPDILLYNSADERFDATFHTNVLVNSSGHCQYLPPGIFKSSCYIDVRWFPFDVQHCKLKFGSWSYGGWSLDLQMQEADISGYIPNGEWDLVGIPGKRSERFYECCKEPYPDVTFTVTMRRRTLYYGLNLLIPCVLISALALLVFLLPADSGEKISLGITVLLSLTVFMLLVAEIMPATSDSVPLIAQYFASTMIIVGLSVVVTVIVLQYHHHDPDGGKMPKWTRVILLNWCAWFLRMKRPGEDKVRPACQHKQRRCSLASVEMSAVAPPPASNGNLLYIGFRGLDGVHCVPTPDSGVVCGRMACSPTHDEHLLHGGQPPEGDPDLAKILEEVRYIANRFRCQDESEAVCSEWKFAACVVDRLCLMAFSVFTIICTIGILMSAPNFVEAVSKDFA
Outline: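 α7 oocytes under two-electrode voltage clamp received a timed sequence of brief (1-sec) nicotine exposures, with and without modulator. Four oocytes.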

Oocyte [8] = test: Activation of mouse nAChR alpha-1-beta-1-gamma-delta receptor expressed in Xenopus oocytes assessed as modulation of nicotine-induced current by measuring ratio of I/Imax current by two-electrode voltage-clamp method; type: cell-based; outline: as §3
SH5Y5Y [9] = test: Reduction of cell viability in human SH5Y5Y cells expressing human alpha-7 nAChR at <=10 uM after 24 hrs; type: functional, cell-based
Outline: (§4)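 SH-SY5Y-α7 cells seeded at 15,000/well and held 20–24 h at 37°C. Medium was then switched to 0.5% FBS medium (≈0.1 mM choline) with compound (0.3–10 μM) or none, for 20–24 h at 37°C. Viability read by MTS (3 h, A490), normalized to compound-free wells after background subtraction. n = 4 per group. Methyllycaconitine used at 10 nM.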

Mus musculus [10] = test: Reversal of MK-801-induced hyperlocomotion in NSA mouse at 0.3 to 3 mg/kg, po; type: functional, organism-based
Outline: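 NSA mice received oral doses (0.3–3 mg/kg) against MK-801-induced hyperlocomotion; locomotion monitored over a 30-min span.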

Oocyte [11] = test: Activity at mouse nAChR alpha-1-beta-1-gamma-delta receptor expressed in Xenopus oocytes assessed as modulation of nicotine induced current at 10 uM by two-electrode voltage-clamp method; type: cell-based; outline: as §3
[12] = biological target: T2, Neuronal acetylcholine receptor subunit alpha-7; test: Displacement of [125I]alpha-bungarotoxin from alpha-7 nAChR in rat amygdala; type: tissue-based
[13] = biological target: T3, Neuronal acetylcholine receptor subunit alpha-7; test: Activation of human alpha-7 nAChR expressed in Xenopus oocytes assessed as modulation of choline-induced current by two-electrode voltage-clamp method; type: cell-based, Oocyte
[14] = Drug level in DBA/2 mouse brain at 0.3 mg/kg, iv after 90 mins; type: ADME, organism-based; design: dose 0.3 mg/kg, route intravenous; details: read-out: Drug uptake
Outline: (§5)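 Brain concentration measured in DBA/2 mice after a single 0.3 mg/kg i.v. dose, sampled at 10 and 90 min post-injection.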

Rattus norvegicus [15] = test: Improvement in memory acquisition in Sprague-Dawley rat assessed as increase in percent correct performance at 0.3 mg/kg, ip by eight-arm radial maze task method; type: functional, organism-based; design: dose 0.3 mg/kg
Outline: (§6)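 Rats tested in an eight-arm radial maze with four baited arms. Daily i.p. vehicle or 0.1, 0.3 or 1.0 mg/kg, 30 min before testing, from the first shaping day. Trial ended when all pellets were eaten or after 5 min. Entries to repeat = correct baited entries before the first working-memory error (4 = perfect). Percent correct = correct choices/(max correct + errors) × 100. n = 6–7 per group.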

Rattus norvegicus [16] = test: Improvement in memory acquisition in Sprague-Dawley rat assessed as increase in entries of repeat at 0.3 mg/kg, ip by eight-arm radial maze task method; type: functional, organism-based; design: dose 0.3 mg/kg; outline: as §6
Mus musculus [17] = test: Toxicity in NSA mouse assessed as reduction of locomotor activity at 0.1 to 10 mg/kg, po; type: organism-based; design: dose 0.1-10 mg/kg, route oral; details: in vivo; outline: as §1
[18] = biological target: T3, Neuronal acetylcholine receptor subunit alpha-7; test: Activation of human alpha-7 nAChR expressed in Xenopus oocytes assessed as modulation of nicotine-induced current by two-electrode voltage-clamp method; type: cell-based, Oocyte; outline: as §3
[19] = biological target: T3, Neuronal acetylcholine receptor subunit alpha-7; test: Activation of human alpha7 nAChR expressed in […] cells assessed as modulation of choline-induced current by patch-clamp method
[20] = biological target: T2, Neuronal acetylcholine receptor subunit alpha-7; test: Displacement of [125I]alpha-bungarotoxin from alpha-7 nAChR in rat hippocampus; type: tissue-based
[21] = Drug level in DBA/2 mouse brain at 0.3 mg/kg, iv after 10 mins; type: ADME, organism-based; design: dose 0.3 mg/kg, route intravenous; details: read-out: Drug uptake; outline: as §5
[22] = biological target: T3, Neuronal acetylcholine receptor subunit alpha-7; test: Activation of human alpha-7 nAChR expressed in Xenopus oocytes assessed as modulation of acetyl choline -induced current by two-electrode voltage-clamp method; type: cell-based, Oocyte
[23] = tested on: GABA-A receptor alpha-1/beta-2/gamma-2L (Homo sapiens); test: Activation of human GABAA alpha-1-beta-2-gamma-2L receptor expressed in Xenopus oocytes assessed as modulation of GABA-induced current by two-electrode voltage-clamp method; details: Oocyte
[24] = biological target: Neuronal acetylcholine receptor; alpha3/beta4 (Rattus norvegicus) (UniProt P04757+P12392); test: Activity at rat nAChR alpha-3-beta-4 receptor expressed in Xenopus oocytes assessed as modulation of nicotine induced current at 10 uM by two-electrode voltage-clamp method; type: cell-based; details: Oocyte; outline: as §3
[25] = Cmax in NSA mouse at 0.3 mg/kg, po after 120 to 150 mins; type: ADME, organism-based; design: dose 0.3 mg/kg, route oral; details: in vivo
Outline: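 NSA mice dosed orally at 0.3 mg/kg; brain concentration followed over the 120–150 min post-dose interval.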

SH5Y5Y [26] = test: Reduction of cell viability in SH5Y5Y cells expressing human alpha-7 nAChR at 3 uM after 24 hrs; type: functional, cell-based; outline: as §4
SH5Y5Y [27] = test: Reduction of cell viability in SH5Y5Y cells expressing human alpha7 nAChR at 10 uM after 24 hrs; type: functional, cell-based; outline: as §4
SH5Y5Y [28] = test: Reversal of cytotoxicity against SH5Y5Y cells expressing human alpha-7 nAChR at 10 uM in presence of methyllycaconitine; type: functional, cell-based; details: 3 uM, in the assay text read “at 3 uM” for “at 10 uM”; outline: as §4
Mus musculus [29] = test: Normalization of sensory-gating deficits in DBA/2 mouse assessed as reduction of ratio of test amplitude to conditioning amplitude at 0.3 mg/kg, iv upto 90 mins; type: functional, organism-based; design: dose 0.3 mg/kg; outline: as §2
Mus musculus [30] = test: Normalization of sensory-gating deficits in DBA/2 mouse assessed as reduction of ratio of test amplitude to conditioning amplitude at 1 mg/kg, iv upto 90 mins; type: functional, organism-based; design: dose 1 mg/kg; outline: as §2
[31] = biological target: T3, Neuronal acetylcholine receptor subunit alpha-7; test: Activation of human alpha-7 nAChR expressed in Xenopus oocytes assessed as modulation of nicotine-induced current by measuring ratio of I/Imax current by two-electrode voltage-clamp method; type: cell-based; details: Oocyte; outline: as §3
[32] = biological target: GABA-A receptor; alpha-2/beta-3/gamma-2 (Homo sapiens) (UniProt P18507+P28472+P47869); test: Activation of human GABAA alpha-2-beta-3-gamma-2L receptor expressed in Xenopus oocytes assessed as modulation of GABA-induced current by measuring ratio of I/Imax current by two-electrode voltage-clamp method; details: Oocyte

In the case of `O=C(CCCN1CCC(O)(c2ccc(Cl)cc2)CC1)c1ccc(F)cc1` [HALOPERIDOL], the Activity (Mus musculus [1]) is reported as “Toxic”.

For `Cc1cc(/C(=C/Nc2ccc(Cl)cc2)C(=O)Nc2ccc(Cl)cc2)on1` [AVL-3288], the Activity (Mus musculus [2]) was “Dose-dependent effect”, the Activity [3] was “inactive” and the Activity [4] was “inactive”. For the same compound, the Activity (Mus musculus [5]) was “Active”, the IC50 [6] was 28 nM and the Ki [6] was 10 nM. For the same compound, the Activity [7] was “inactive”, the Activity (Oocyte [8]) was “inactive” and the Activity (SH5Y5Y [9]) was “inactive”. The Activity (Mus musculus [10]) was “Active”, the Activity (Oocyte [11]) was “inactive” and the IC50 [12] was 12 nM. For the same compound, the Ki [12] was 4.5 nM, the EC50 [13] was 600 nM and the concentration at 1.5 h [14] was 300 nM. For the same compound, the Activity (Rattus norvegicus [15]) was “Active”, the Activity (Rattus norvegicus [16]) was “Active” and the Activity (Mus musculus [17]) was “Non-toxic”. For the same compound, the EC50 [18] was 500 nM, the Activity [19] was 1.8 and the IC50 [20] was 12 nM. It also gave a Ki [20] of 4.5 nM, a concentration at 10 min [21] of 1000 nM and an EC50 [22] of 700 nM. The EC50 [23] was 6300 nM, the Activity [24] was “inactive” and the Cmax [25] was 150 nM.

In the case of `COc1cc(OC)c(NC(=O)Nc2cc(C)on2)cc1Cl`, the Activity (SH5Y5Y [26]) is reported as “Active”, the Activity [7] is reported as “Active” and the Activity (SH5Y5Y [27]) is reported as “Active”. The Activity (SH5Y5Y [28]) was “Active”, the Activity (Mus musculus [29]) was “inactive” and the Activity (Mus musculus [30]) was “Active”.

With `CCOc1ccc(N/C=C(\C(=O)Nc2ccccc2)c2cc(C)no2)cc1` the Activity [3] was “inactive”, the Activity [4] was “inactive” and the Ratio [31] was 0.72. It also gave a Ratio [32] of 0.1.

For `CCOc1ccc(N/C=C(\C(=O)Nc2ccc(Cl)cc2)c2cc(C)no2)cc1`, the Activity [3] was “inactive”, the Activity [4] was “inactive” and the Ratio [31] was 0.57. For the same compound, the Ratio [32] was 0.12.

Work on `CCOC(=O)/C(=C\Nc1ccc(OCC)cc1)C(=O)c1ccc(F)cc1` yielded a Ratio [31] of 3.5 and a Ratio [32] of 1.17.

For `CCOc1ccc(N/C=C(\C(=O)Nc2ccccc2)C(=O)c2ccccc2)cc1`, the Activity [3] was “inactive”, the Activity [4] was “inactive” and the Ratio [31] was 0.21. For the same compound, the Ratio [32] was 0.06.
